Measured values pooled from the literature.
Each line is one published result; the experiments were not run side by side.
Target: Receptor tyrosine-protein kinase erbB-2 (ERBB2, Homo sapiens, UniProt P04626)

With `CO[C@@H]1[C@H](N(C)C(=O)c2ccccc2)C[C@H]2O[C@]1(C)n1c3ccccc3c3c4c(c5c6ccccc6n2c5c31)C(=O)NC4` the inhibition was 0% (enzyme activity, inhibitor; 1 µM).
The remaining signal of `C#Cc1cnc(Nc2ccnc(CO)c2)nc1Nc1ccccc1S(C)(=O)=NC#N` (stereo not shown) is reported as 86% (cell-free assay; 1 µM).
The remaining binding of `N#Cc1ccc(NC(=O)Nc2ccccc2)cc1` is reported as 100% (cell-free assay, competition with immobilised ligand; 25 µM).
`C1=C/COCc2cc(ccc2OCCN2CCCC2)Nc2nccc(n2)-c2cccc(c2)COC/1` has a remaining binding of 100% (binding; 0.1 µM).
For `COc1ccc2oc(-c3ccc4nc(N)oc4c3)c/c(=N\c3ccccc3NC(=O)CCN)c2c1`, the remaining binding was 104% (binding; 1 µM).
`Cc1ccc(NC(=O)c2ccnc(C(F)(F)F)c2)cc1-c1cc(OCCO)nc(N2CCOCC2)c1` has a remaining binding of 72% (binding, competition with immobilised ligand; 1 µM).
`C=CC(=O)N1CCC[C@@H](n2nc(-c3ccc(Oc4ccccc4)cc3)c3c(N)ncnc32)C1` has an inhibition of 100% (enzyme activity, inhibitor; 1 µM).
The remaining binding of `C[C@H]1CC[C@H](n2c3cnccc3c3cnc(Nc4ccc5c(n4)CCN(C(=O)CO)C5)nc32)CC1` is reported as 100% (binding, competition with immobilised ligand; 1 µM).
With `COc1c(Cl)cccc1Nc1c(-c2ccncc2OC[C@@H]2COCCO2)[nH]c2c1C(=O)NCC2` the inhibition was > 80% (enzyme activity, inhibitor, radiometric; 1 µM).
`CCCCC(=O)Nc1ccc(-c2ccc3ncn(CCC)c(=O)c3c2)cn1` gave a remaining binding of 97% (binding, competition with immobilised ligand; 0.5 µM).
